The values below come from ChEMBL document CHEMBL4371016, “Proline- and Arginine-Rich Peptides as Flexible Allosteric Modulators of Human Proteasome Activity” (J Med Chem, 2019).

SMILES strings stand for the structures. Active and inactive are the calls of the source. No cut-off for these calls is given here. Residues, ends and D or L forms follow the SMILES beside them.

Test [1] concerns the target T1, Proteasome Macropain subunit MB1 (Homo sapiens) (UniProt P28074).
T1 sequence (whole entry): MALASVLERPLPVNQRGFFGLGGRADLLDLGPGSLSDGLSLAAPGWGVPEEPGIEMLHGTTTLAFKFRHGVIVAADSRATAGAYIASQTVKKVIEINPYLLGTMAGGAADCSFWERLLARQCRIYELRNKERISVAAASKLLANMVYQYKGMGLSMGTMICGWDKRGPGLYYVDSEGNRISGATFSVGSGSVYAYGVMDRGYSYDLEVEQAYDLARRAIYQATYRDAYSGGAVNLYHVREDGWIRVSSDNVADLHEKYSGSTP
Description: Negative allosteric modulation of SDS-activated human erythrocytes 20S proteasome chymotrypsin like activity up to 10 uM using LFP as substrate measured every 2 mins up to 60 mins by fluorescence assay.

Test [2] addresses T1, Proteasome Macropain subunit MB1 (Homo sapiens). Description: Positive allosteric modulation of latent human erythrocytes 20S proteasome chymotrypsin like activity up to 10 uM using LFP as substrate measured every 2 mins up to 60 mins by fluorescence assay.
The target of test [3] is Proteasome Macropain subunit (Homo sapiens) (UniProt P49721). Description: Negative allosteric modulation of SDS-activated human erythrocytes 20S proteasome trypsin like activity at 10 uM using Boc-LRR-AMC as substrate measured every 2 mins up to 60 mins by fluorescence assay.
Proteasome Macropain subunit (Homo sapiens), sequence (P49721 whole entry): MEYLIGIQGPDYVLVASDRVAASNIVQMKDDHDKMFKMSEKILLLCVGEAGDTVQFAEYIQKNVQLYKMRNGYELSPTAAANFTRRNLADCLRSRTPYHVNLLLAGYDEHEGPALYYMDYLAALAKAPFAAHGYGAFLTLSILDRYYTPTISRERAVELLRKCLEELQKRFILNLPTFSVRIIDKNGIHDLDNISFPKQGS
The target of test [4] is T2, 20S proteasome (Homo sapiens) (UniProt P49721+P20618+P28074+P28062+P28065+P28072+P25786+P25787+P25788+P25789+P28066+P60900+O14818+Q8TAA3+P40306+A5LHX3+P49720+P28070+Q99436). The experiment in a line: Negative allosteric modulation of SDS-activated human erythrocytes 20S proteasome assessed as reduction in yeast enolase degradation at 10 uM after 4 hr by SDS-PAGE analysis.

Test [5] concerns the target T1, Proteasome Macropain subunit MB1 (Homo sapiens). Description: Positive allosteric modulation of latent human erythrocytes 20S proteasome chymotrypsin like activity at 1 uM using Suc-LLVY-AMC as substrate measured every 2 mins up to 60 mins by fluorescence assay.
Test [6] deals with T2, 20S proteasome (Homo sapiens). Description: Negative allosteric modulation of SDS-activated human erythrocytes 20S proteasome assessed as reduction in human alpha-synuclein degradation at 10 uM after 1 hr by SDS-PAGE analysis. In a few lines: (§1)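 Human α-synuclein or yeast enolase digested by human 20S activated with 0.01% SDS (20S:substrate 1:100 pmol α-syn, 1:10 pmol enolase) in 20 mM HEPES pH 7.4 at 37 °C for 1 h (α-syn) or 4 h (enolase). DMSO at or below 0.05%. SDS–PAGE (12% or 10%) with Coomassie staining; remaining substrate densitometry as percent of control; at least three experiments, mean ± SEM.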

The target in test [7] is T1, Proteasome Macropain subunit MB1 (Homo sapiens). The experiment in a line: Positive allosteric modulation of latent human erythrocytes 20S proteasome chymotrypsin like activity up to 10 uM using LFP as substrate measured every 2 mins up to 60 mins by fluorescence assay.
In test [8] the target is T2, 20S proteasome (Homo sapiens). Description: Negative allosteric modulation of SDS-activated human erythrocytes 20S proteasome assessed as reduction in yeast enolase degradation at 1 uM after 4 hr by SDS-PAGE analysis.
Test [9] deals with T3, Proteasome component C5 (Homo sapiens) (UniProt P20618).
T3 sequence (whole entry): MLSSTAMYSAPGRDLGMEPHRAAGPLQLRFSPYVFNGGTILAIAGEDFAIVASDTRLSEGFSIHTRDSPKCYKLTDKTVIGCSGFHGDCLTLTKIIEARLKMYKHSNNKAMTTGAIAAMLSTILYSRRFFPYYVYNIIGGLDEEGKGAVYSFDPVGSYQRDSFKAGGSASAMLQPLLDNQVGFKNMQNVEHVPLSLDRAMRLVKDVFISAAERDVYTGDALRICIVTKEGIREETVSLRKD
The experiment in a line: Negative allosteric modulation of SDS-activated human erythrocytes 20S proteasome caspase like activity at lower concentration using Z-LLE-AMC as substrate measured every 2 mins up to 60 mins by fluorescence assay.

Test [10] has as its target T1, Proteasome Macropain subunit MB1 (Homo sapiens). The experiment in a line: Negative allosteric modulation of SDS-activated human erythrocytes 20S proteasome chymotrypsin like activity using Suc-LLVY-AMC as substrate measured every 2 mins up to 60 mins by fluorescence assay. In outline:
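1.4 nM CP (0.001 mg/mL) in 50 mM Tris-HCl pH 8.0, activated with 0.005% SDS where stated, otherwise latent. Suc-LLVY-AMC at 100 μM final. AMC fluorescence read every 2 min up to 60 min at 37 °C. Activity relative to DMSO-treated enzyme, from at least three independent replicates. Peptide stocks 10 mM in DMSO.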

In test [11] the target is T2, 20S proteasome (Homo sapiens). Description: Negative allosteric modulation of SDS-activated human erythrocytes 20S proteasome assessed as reduction in human alpha-synuclein degradation at 1 uM after 1 hr by SDS-PAGE analysis. In a few lines:
as §1

Turning to `CC(C)C[C@H](NC(=O)[C@H](Cc1ccc(O)cc1)NC(=O)[C@@H]1CCCN1C(=O)[C@@H]1CCCN1C(=O)[C@@H]1CCCN1C(=O)[C@@H]1CCCN1C(=O)[C@H](CCCNC(=N)N)NC(=O)[C@H](CCCNC(=N)N)NC(=O)[C@@H](N)CCCNC(=N)N)C(=O)N1CCC[C@H]1C(=O)N[C@@H](CCCNC(=N)N)C(=O)N[C@@H](Cc1c[nH]c2ccccc12)C(=O)NCC(=O)O` (H-RRRPPPPYLPRWG-OH), in test [1], the result was Active. Moreover, in test [2], the result was inactive.
For the compound `CC(C)C[C@H](NC(=O)[C@H](Cc1ccc(O)cc1)NC(=O)[C@@H]1CCCN1C(=O)[C@@H]1CCCN1C(=O)[C@H](CCCNC(=N)N)NC(=O)[C@@H]1CCCN1C(=O)[C@H](CCCNC(=N)N)NC(=O)[C@H](CCCNC(=N)N)NC(=O)[C@@H](N)CCCNC(=N)N)C(=O)N1CCC[C@H]1C(=O)N[C@@H](CCCNC(=N)N)C(=O)O` (H-RRRPRPPYLPR-OH), the outcome in test [3], in [1], in test [5], in [6] and in [9] was Active. Further, the result in test [4], in test [7], in test [8] and in test [2] was inactive. The Activity entry in test [10] was “Dose-dependent effect”.
`CC(C)C[C@H](NC(=O)[C@H](Cc1ccc(O)cc1)NC(=O)[C@@H]1CCCN1C(=O)[C@@H]1CCCN1C(=O)[C@H](CCCNC(=N)N)NC(=O)[C@@H]1CCCN1C(=O)[C@H](CCCNC(=N)N)NC(=O)[C@H](CCCNC(=N)N)NC(=O)[C@@H](N)CCCNC(=N)N)C(=O)N1CCC[C@H]1C(=O)N[C@@H](CCCNC(=N)N)C(=O)N[C@@H](Cc1ccccc1)C(=O)NCC(=O)O` (H-RRRPRPPYLPRFG-OH): the result in test [3], in [4], in test [1], in test [5], in test [11] and in test [6] was Active. In addition, the result in test [8] and in test [9] was Active. For the same compound, the outcome in test [7] and in [2] was inactive.
As to `CC(C)C[C@H](NC(=O)[C@H](Cc1ccc(O)cc1)NC(=O)[C@@H]1CCCN1C(=O)[C@@H]1CCCN1C(=O)[C@H](CCCNC(=N)N)NC(=O)[C@@H]1CCCN1C(=O)[C@H](CCCNC(=N)N)NC(=O)[C@H](CCCNC(=N)N)NC(=O)[C@@H](N)CCCNC(=N)N)C(=O)N1CCC[C@H]1C(=O)N[C@@H](CCCNC(=N)N)C(=O)N[C@@H](Cc1c[nH]c2ccccc12)C(=O)NCC(N)=O` (H-RRRPRPPYLPRWG-NH2), the result in test [3], in test [1] and in test [9] was Active. The result in test [7] and in test [2] was inactive.
For `CC(C)C[C@H](NC(=O)[C@H](Cc1ccc(O)cc1)NC(=O)[C@H](CCCNC(=N)N)NC(=O)[C@H](CCCNC(=N)N)NC(=O)[C@@H](N)CCCNC(=N)N)C(=O)N1CCC[C@H]1C(=O)N[C@@H](CCCNC(=N)N)C(=O)N[C@@H](Cc1c[nH]c2ccccc12)C(=O)NCC(=O)O` (H-RRRYLPRWG-OH), the outcome in test [3], in test [1] and in [9] was Active. Further, the result in [7] and in test [2] was inactive. In addition, in test [10], the Activity entry was “Dose-dependent effect”.
For `CC(C)C[C@H](NC(=O)[C@H](Cc1ccc(O)cc1)NC(=O)[C@H](CCCNC(=N)N)NC(=O)[C@H](CCCNC(=N)N)NC(=O)[C@@H](N)CCCNC(=N)N)C(=O)N1CCC[C@H]1C(=O)N[C@@H](CCCNC(=N)N)C(=O)N[C@@H](Cc1ccc(O)cc1)C(=O)N[C@@H](C)C(N)=O` (H-RRRYLPRYA-NH2), the outcome in [3], in test [1], in test [5], in test [6] and in test [9] was Active. The result in test [4], in test [7], in [8] and in [2] was inactive. For the same compound, the Activity entry in [10] is “Dose-dependent effect”.
With `N=C(N)NCCC[C@H](NC(=O)[C@H](CCCNC(=N)N)NC(=O)[C@@H](N)CCCNC(=N)N)C(=O)N[C@@H](Cc1ccc(O)cc1)C(=O)N1CCC[C@H]1C(=O)N[C@@H](CCCNC(=N)N)C(=O)N[C@@H](Cc1c[nH]c2ccccc12)C(=O)NCC(=O)O` (H-RRRYPRWG-OH), the result in test [3], in [1] and in test [9] was Active. Also, the outcome in [7] and in test [2] was inactive.
